PfM18AAP inh-1: blocks P. falciparum M18 aspartyl aminopeptidase. recombinant PfM18AAP, H-Glu-NHMec fluorogenic cleavage. inhibition, % at 7.35 µM. actives 1.2% (n = 290,000). AID 1822;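 active = inhibition above the campaign mean inhibition over all tested compounds plus 3 SD, cut at about 28% in these data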;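 note: 0% = plate median of test compound wells and 100% = 2 mM ZnCl2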
VIM-2 inhibitor: blocks Pseudomonas aeruginosa VIM-2 metallo-beta-lactamase | actives 0.89% (n = 290,000) | AID 1527 | inhibition, % at 5.6 µM | purified VIM-2, nitrocefin hydrolysis, epi-absorbance fluorescence;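 active = inhibition above the mean of all tested compounds plus 3 SD, cutoff set per screening run, cut at about 7.5% in these data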;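 note: red hydrolysis product quenches plate fluorescence so inhibitors raise well fluorescence; 0% = enzyme with DMSO and 100% = DMSO without enzyme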
CTSL1 counter-1: cathepsin L1 inhibition, PFM18AAP counter-screen; recombinant F. hepatica cathepsin L1, Z-Leu-Arg-MCA fluorescence; inhibition, % at 5.96 µM; actives 0.49% (n = 300,000); AID 1906;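 active = inhibition above the mean of all tested compounds plus 3 SD, set per screening campaign, cut at about 17% in these data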;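 note: 0% = plate median of test compound wells and 100% = 1 µM Z-Phe-Ala-diazomethylketone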
IMP-1 inh: blocks Pseudomonas aeruginosa IMP-1 metallo-beta-lactamase; purified IMP-1, nitrocefin hydrolysis, epi-absorbance fluorescence; inhibition, % at 5.6 µM; actives 0.45% (n = 290,000); AID 1556;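 active = inhibition above the mean plus 3 SD of all compounds in the same screening run, cut at about 4.5% in these data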;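 note: 0% = IMP-1 with DMSO and 100% = DMSO wells lacking enzyme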
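System: purified IMP-1; amount: IMP-1 0.2 nM before substrate addition; compound: single dose, 5.6 µM; times: 25 °C, 15 min preincubation, 25 min reaction; signal: Epi-absorbance via hydrolysed-nitrocefin quenching of white-plate fluorescence, 480/530 nm, EDTA stop; benchmarks: DMSO with and without IMP-1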
PfM18AAP inh-2: PfM18AAP inhibition, confirmation; actives 28% (n = 2,400); shares compounds with PfM18AAP inh-1; inhibition, % at 7.35 µM; recombinant PfM18AAP, H-Glu-NHMec fluorogenic cleavage;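 active = mean inhibition over replicate wells above the hit cutoff set for the earlier primary screen, cut at about 29% in these data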;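 note: 0% = median of test compound wells and 100% = 2 mM ZnCl2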
CTSL1 counter-2: counter-screen for PFM18AAP inhibitors: confirmation of human cathepsin L inhibitors; shares compounds with PfM18AAP inh-1; purified cathepsin L1, Z-Leu-Arg-MCA fluorescence; inhibition, % at 5.96 µM; 2,400 tested, under 10 active;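 active = average inhibition across replicates above the hit cutoff set in the earlier primary screen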;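 note: 0% = median of test compound wells and 100% = Z-Phe-Ala-diazomethylketone 1 µM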
Target sequence (P07711 whole entry, looked up): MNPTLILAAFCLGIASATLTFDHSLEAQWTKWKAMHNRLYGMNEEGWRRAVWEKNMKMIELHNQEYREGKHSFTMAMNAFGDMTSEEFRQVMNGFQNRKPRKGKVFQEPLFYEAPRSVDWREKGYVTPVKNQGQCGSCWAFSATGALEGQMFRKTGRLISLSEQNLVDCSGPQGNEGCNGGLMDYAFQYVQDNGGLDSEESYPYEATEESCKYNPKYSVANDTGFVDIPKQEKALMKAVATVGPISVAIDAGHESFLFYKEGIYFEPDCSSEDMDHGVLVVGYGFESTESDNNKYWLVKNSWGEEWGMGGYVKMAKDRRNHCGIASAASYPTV
* marks the source's active call; other numbers are inactive results; / = not tested or not shown. A selection: hits, their analogues and other compounds. The true share with any hit is near 2.7%.

SMILES | PfM18AAP inh-1 | VIM-2 inhibitor | CTSL1 counter-1 | IMP-1 inh | PfM18AAP inh-2 | CTSL1 counter-2
CC(NC(=O)C(C)(C)C)C(c1cccs1)N1CCOCC1 (configuration not stated) | -3.0 | -0.5 | -1.2 | -2.2 | / | /
Oc1ccc(Br)cc1CNc1cccc2cccnc12 | 46.2* | 0.9 | -4.3 | 0.8 | -3.1 | 102.7*
O=C(COc1ccc(Cl)cc1)NCc1nnc(SCC(=O)NC2CCCCC2)o1 | -0.8 | -2.7 | 1.6 | -2.6 | / | /
O=C(O)C1C2CCC(O2)C1C(=O)Nc1ccccc1Br (configuration not stated) | 9.3 | -3.2 | -2.2 | -4.2 | / | /
CC(C)CNC(=O)NC1(C(F)(F)F)Oc2ccccc2O1 | 40.9* | 0.7 | 1.3 | -1.0 | -21.9 | 1.3
CC1Sc2ccc(S(=O)(=O)CCC(=O)NCc3ccccc3)cc2NC1=O (configuration not stated) | 0.1 | -1.8 | 1.5 | -0.3 | / | /
COc1ccccc1NS(=O)(=O)c1cccc(NC(=O)c2ccc3ccccc3n2)c1 | 2.0 | -2.4 | -3.2 | -3.7 | / | /
Cc1cc(C)c(S(=O)(=O)Nc2ncn[nH]2)cc1C | 41.7* | -2.8 | 5.8 | -2.3 | 10.5 | -1.6
Cc1cc2occ(CC(=O)N(C)CC(=O)Nc3cccc(F)c3)c2cc1C | -1.4 | -1.0 | 3.8 | -1.6 | / | /
COCCn1c(=O)c2c(nc3n2CC(C)CN3CCc2ccccc2)n(C)c1=O (configuration not stated) | -0.6 | -5.7 | 6.2 | -4.0 | / | /
CCOc1ccc(NC(=O)c2sc3nc(N4CCOCC4)c4c(c3c2N)CC(C)(C)OC4)cc1 | 42.4* | -1.4 | 4.4 | -2.3 | -0.1 | -1.3
CN(C)C(C(=O)NC1CCCCC1)c1ccc(Cl)cc1 (configuration not stated) | -5.9 | -2.8 | 0.0 | -0.9 | / | /
CCOC(=O)c1sc(N2C(=O)C(O)=C(C(=O)c3ccco3)C2c2ccco2)nc1C (configuration not stated) | 32.0* | -2.0 | -0.7 | -2.7 | -43.4 | -1.7
Cc1nnc(N/N=C/c2c(Cl)cccc2Cl)n1N | 50.6* | 0.7 | 1.5 | -0.3 | -52.3 | 4.5
COc1ccc(Oc2nnnn2-c2ccccc2)cc1 | 3.3 | -3.4 | -1.7 | 3.3 | / | /
Cc1ccc(NC(=S)N2CCSC2c2cccs2)cc1 (configuration not stated) | 4.6 | -1.6 | -6.3 | -1.1 | / | /
O=C(Nc1cccc(C(F)(F)F)c1)Nn1cnnc1 | 69.9* | -1.5 | / | -3.9 | 64.2* | 0.0
Cc1ccccc1C(=O)NCCCn1ccnc1 | -1.6 | -4.1 | -0.1 | -2.9 | / | /
Oc1ccc(/C=N/Nc2ccnc3cc(Cl)ccc23)c(O)c1O | 49.4* | -2.1 | 1.9 | -5.4 | -61.3 | 6.8
Nc1ccc(CNc2ncn[nH]2)cc1 | 26.7 | -1.2 | -0.3 | -1.2 | / | /
O=[N+]([O-])c1cc([N+](=O)[O-])c(Oc2c(F)cccc2F)cc1NN1CCCCC1 | -17.8 | 2.0 | 3.0 | -0.6 | / | /
O=C(NCC(c1ccco1)N1CCCCC1)C(c1ccccc1)c1ccccc1 (configuration not stated) | -4.9 | -2.4 | 4.0 | -1.8 | / | /
CCc1nnc(NC(=O)CSc2nnc(Cc3ccc(OC)cc3)o2)s1 | 41.2* | -1.6 | -2.5 | 0.7 | -33.0 | -3.0
CC(=O)C1=C(C)Nc2cc(C(F)(F)F)ccc2S1 | 35.7* | -1.0 | -0.7 | -4.2 | -4.2 | -1.4
CC(C)c1cc(C(=O)NNC(=S)NCc2ccco2)c(O)c(C(C)C)c1 | 5.1 | -3.1 | -1.6 | -2.1 | / | /
SMILES | PfM18AAP inh-1 | VIM-2 inhibitor | CTSL1 counter-1 | IMP-1 inh | PfM18AAP inh-2 | CTSL1 counter-2
COc1c(Br)cc(/C=N/n2c(-c3ccccc3)n[nH]c2=S)c(O)c1Br | 45.0* | -0.5 | -1.6 | -0.6 | -9.1 | -3.0
Cc1cc(NC(=O)CSc2nnc(-c3ccc(O)cc3)o2)no1 | 37.9* | -4.9 | -4.0 | -2.8 | -48.1 | -6.5
COC(=O)N1[C@H](C)C=C[C@]1(Cc1ccccc1)C(=O)O | -8.0 | -3.4 | -3.5 | -3.0 | / | /
Cc1cc(=O)oc2cc(OCC(=O)NCCCN3CCOCC3)c(Cl)cc12 | 4.3 | 0.1 | -3.5 | -1.6 | / | /
Cc1cc(OCC(=O)Nn2cnnc2)c(C)cc1Br | 46.2* | -0.9 | 2.0 | -0.3 | 54.9* | -1.6
Cc1cccnc1NC(=S)NCCc1ccccc1 | 42.2* | -4.5 | -2.3 | -0.6 | 0.5 | 0.9
O=C(NCCO[N+](=O)[O-])c1cccnc1 | 2.1 | 2.0 | -0.3 | 0.6 | / | /
Cc1sc(NC(=S)Nc2ccc(F)cc2)c(C(N)=O)c1C | 47.1* | -4.3 | -3.8 | -1.9 | -5.5 | -1.1
O=C(Nc1cccc(F)c1)C1CCN(C(=O)N2CCOc3ccccc32)CC1 | -2.0 | -0.6 | -0.4 | -4.1 | / | /
S=c1[nH]ccn1-c1cccc(Cl)c1 | 22.7 | 0.0 | 1.5 | -3.4 | / | /
CCOC(=O)NNc1ccc(C(F)(F)F)cn1 | 55.7* | -0.7 | 4.7 | -2.4 | 35.3* | -5.0
CC(=O)Nc1ccc(NC(=O)/C=C/c2cccc(C(F)(F)F)c2)cc1 | -1.4 | -1.8 | -4.7 | -2.3 | / | /
COc1ccc2sc(C)[n+](C)c2c1 | 43.2* | -3.2 | -2.2 | -1.1 | -12.2 | -1.9
O=C(Nc1ccccc1Cl)c1cc2ccccc2o/c1=N\O | 36.9* | 3.0 | 0.3 | -1.6 | 18.6 | 1.0
CSc1nc(=S)c2[nH]c(=S)[nH]c2[nH]1 | 45.9* | -2.5 | / | -1.5 | 40.0* | -3.0
Cc1ccc(-c2nnc(N3CCN(C(=O)CSc4ncn[nH]4)CC3)c3ccccc23)cc1 | 41.6* | 0.3 | -0.3 | 0.5 | -0.6 | 0.3
COc1ccc(/C=N/n2cnn(Cc3ccccc3Cl)c2=S)cc1 | 33.7* | 2.1 | 3.9 | -1.2 | -50.2 | -3.1
CCCCNC(=O)Cn1c(=O)c2c(ncn2CC)n(Cc2ccccc2)c1=O | -0.6 | -2.5 | -2.4 | -3.2 | / | /
O=c1[nH]sc2ccccc12 | 49.7* | -2.3 | / | -3.8 | 30.0* | 2.3
Cc1ccsc1C(=O)N(C)CC(=O)N(CC(C)C)c1c(N)n(CC(C)C)c(=O)[nH]c1=O | / | / | 0.5 | / | / | /
O=C(O)c1ccc(S(=O)(=O)c2ccc3c(c2)C(=O)N(c2ccc(O)cc2)C3=O)cc1 | 33.4* | 1.7 | 1.3 | -2.3 | -49.2 | -0.9
COCCCNCCCOc1ccc(C(C)(C)c2ccccc2)cc1 | 6.0 | -4.1 | -0.2 | -2.1 | / | /
Oc1ccccc1N=Cc1c(O)ccc2ccccc12 | 30.7* | -2.1 | / | -2.2 | -4.8 | 3.0
COc1ccccc1C(c1nnnn1CCc1ccccc1)N1CCN(c2ccccc2)CC1 (configuration not stated) | 3.5 | -0.7 | 0.3 | -4.4 | / | /
Cc1ccc(N/C=C(\C2OC(=O)c3ccccc32)[N+](=O)[O-])c(C)c1 (configuration not stated) | 50.5* | -1.6 | 0.6 | -2.1 | -36.4 | 4.7
SMILES | PfM18AAP inh-1 | VIM-2 inhibitor | CTSL1 counter-1 | IMP-1 inh | PfM18AAP inh-2 | CTSL1 counter-2
COc1cc(C(=O)NCc2nnc(SCC(=O)N3CCCc4ccccc43)o2)cc(OC)c1OC | -8.5 | -2.0 | -1.8 | -3.3 | / | /
O=[N+]([O-])c1ccccc1NC(=S)N/N=C/c1ccc(O)c(O)c1 | 59.4* | 2.0 | 3.8 | -3.0 | 39.5* | 0.6
O=C(Nc1ccc2snnc2c1)N1CCOCC1 | 1.4 | -1.4 | -0.7 | -2.8 | / | /
O=C(CSc1ncn[nH]1)c1ccc(OC(F)F)cc1 | 39.0* | -1.1 | 2.2 | -4.5 | 15.0 | -4.2
CCN(CC)C(=O)Cn1c(=O)n(CCCC(=O)NCc2ccccc2)c(=O)c2sccc21 | 2.3 | -0.8 | 1.4 | -2.4 | / | /
O=C(O)Cn1cc(/C=N/Nc2ccc([N+](=O)[O-])cn2)c2ccccc21 | 52.7* | -3.4 | / | -3.0 | -19.8 | -0.9
